SR-BI DiI inh: inhibitors of SR-BI mediated HDL lipid uptake, primary screen, ldlA[mSR-BI] cells, fluorescence, single point. ldlA[mSR-BI] CHO cells, DiI-HDL uptake fluorescence, 3 h. inhibition, % at 12.5 µM. Scavenger receptor class B member 1 (Mus musculus), Q61009. 0.96% of 320,000 active. AID 488896, 2010;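 active means mean replicate inhibition of at least 70% and a set share of replicates each scoring 70 or more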;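 further: 0% = median of neutral control wells and 100% = median of positive control wells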
FXN GAA850 act: FXN promoter activators, primary screen, cell-based, luciferase luminescence, HEK293 lucGAA850 | activation, % at 6 µM | 0.56% of 360,000 active | HEK293 lucGAA850 FXN promoter luciferase reporter, 24 h; percent of 10 µM SAHA response;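 active means activation above the average of all compounds screened plus 3 SD, cutoff fixed separately per campaign, cut at about 7.5% in these data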;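 further: 0% = DMSO wells and 100% = 10 µM SAHA wells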
SR-BI uptake up: activators of SR-BI mediated DiI-HDL uptake, primary screen, ldlA[mSR-BI] CHO cells, DiI fluorescence; 0.096% of 320,000 active; 3 h; 100 = double the neutral-control signal; activation, % at 12.5 µM;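 active means mean replicate activation of at least 60% and every replicate at or above 60%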;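 further: 0% = median plate neutral-control signal and 100% = twice that signal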
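Test system: SR-BI-overexpressing, LDLR-lacking CHO cells; Medium: Ham's F12 with 0.5% BSA, HEPES 25 mM, pH 7.4; Schedule: 3 h, 37 °C; Technique: bottom-read fluorescence, 550/595 nm.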
AHR activator: AHR activators, primary screen, cell-based, luminescence, luciferase reporter, human. Aryl hydrocarbon receptor (Homo sapiens), P35869. AHR-responsive luciferase reporter cells. activation, % at 5 µM. 2.5% of 320,000 active. AID 2796, 2010; in the data active means activation above about 47%;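 further: 0% = vehicle wells and 100% = reference agonist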
ABCB6 inh MLPCN: ABCB6 transporter inhibitors, primary screen, K562-ABCB6 cells, flow cytometry, MLPCN library; ATP-binding cassette sub-family B member 6 (Homo sapiens), Q9NP58; K562-ABCB6 porphyrin accumulation, 1 h; hits give low values; fluorescence ratio to DMSO, % at 10 µM; 0.19% of 360,000 active; AID 602162, 2011;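 active means fluorescence ratio to DMSO below 75%, the collection mean minus 3 SD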;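 further: signal is porphyrin accumulated inside mitochondria; 100% equals median channel fluorescence of DMSO control wells; lower ratio means ABCB6 inhibition with less porphyrin fluorescence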
HIF activator: HIF pathway transcriptional activators, primary screen, cell-based, U2OS HRE-luciferase, luminescence; 0.32% of 300,000 active; activation, % at 7.5 µM (by protocol); U2OS HRE-luciferase reporter; normalized: DMSO 0%, desferrioxamine 100%; AID 1910, 2009;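 active means mean activation of at least 10% of the iron chelator positive control signal, with at least half of replicates also reaching 10%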
* = called active by the depositor; nt = no result shown. An excerpt weighted towards active compounds, which were near 3.9% of everything screened.

SMILES	SR-BI DiI inh	FXN GAA850 act	SR-BI uptake up	AHR activator	ABCB6 inh MLPCN	HIF activator
Cc1cc(C)nc(SCC(=O)N/N=C/c2cc(C)n(-c3ccccc3C)c2C)n1	85*	-1	-85	11	101	-2
NC(=O)CC(NC(=O)c1ccccc1)c1ccc(NC2CCCCCCC2)c([N+](=O)[O-])c1 (centres undefined)	23	2	-23	1	100	1
COc1ccc(-c2nc(NC(=O)c3ccco3)sc2C)cc1	nt	3	nt	nt	100	nt
CC(=O)c1c(C)oc2c1cc(O)c1ccccc12	nt	2	nt	20	96	1
CSc1cccc(NC(=O)c2ccccn2)c1	nt	nt	nt	3	nt	3
Cc1cccc(OC(=O)c2cccnc2)c1C	-6	0	6	5	99	1
CC(=O)c1sc(NC(=O)c2ccc(Cl)cc2)nc1C	nt	5	nt	-2	99	0
CCCCCCCCn1c(=O)c(C(=O)OCC)c(O)c2ccccc21	-11	0	11	0	101	0
CN(C)S(=O)(=O)c1cccc(NC(=O)c2c[nH]c3ccccc23)c1	16	0	-16	49*	90	2
Cc1ccc2oc(-c3ccccc3)nc2c1	-27	1	27	2	101	2
O=[N+]([O-])c1ccc(-c2ccc(S(=O)(=O)N3CCOCC3)cc2)cc1	80*	-2	-80	1	96	1
COc1ccc(C(=O)N/C(=C\c2cn(C)c3ccccc23)C(=O)NCCCn2ccnc2)cc1	-17	-2	17	-1	91	-1
CCN(CCCNC(=O)C1CCN(S(=O)(=O)CC)CC1)c1ccccc1	-10	1	10	1	98	0
CCOC(=O)c1cnc2ccc(OC)cc2c1Nc1ccc2c(c1)OCCO2	16	0	-16	2	106	0
Cc1cccc(N=N/C(=C\O)C(=O)c2ccc(Br)cc2)c1	31	-2	-31	17	104	1
Cc1ccc(S(=O)(=O)NC(=O)C2(C)CCN2C(=O)Cc2ccc(-c3ccccc3)cc2)nc1 (centres undefined)	nt	1	nt	nt	103	nt
CC1CCCC(NC(=O)c2ccc3c(c2)OCO3)C1C (centres undefined)	21	3	-21	70*	96	2
CCn1cc(/C=N\NC(=O)C2(C)CC2(Cl)Cl)c(C)n1 (centres undefined)	-3	3	3	0	89	0
Nc1c(C(=O)N/N=C/c2ccccc2)cnn1-c1ccccc1	30	6	-30	8	98	4
COc1cccc(Nc2nc(-c3ccccc3)nc3ccccc23)c1	63	0	-63	54*	89	1
O=C(N/N=C/c1sc(N2CCCCC2)nc1-c1cccs1)C1CC1	25	-1	-25	68*	112	0
COc1cccc(/C=N/Nc2ncnc(Cl)c2N)c1O	10	-2	-10	13	95	-2
Cc1cc(NC(=O)CCn2c(=O)sc3ccccc32)no1	-21	1	21	-1	99	0
CCc1nc2ccccc2c2nc3ccccc3n12	29	1	-29	51*	96	1
COc1ccc2cc(C(=O)N3CCc4ccccc43)[nH]c2c1	54	4	-54	82*	97	6
SMILES	SR-BI DiI inh	FXN GAA850 act	SR-BI uptake up	AHR activator	ABCB6 inh MLPCN	HIF activator
COc1ccc2nc(NC(=O)CCc3cc(OC)c(OC)c(OC)c3)sc2c1	72*	-1	-72	2	98	1
O=C(N/N=C/c1ccc([N+](=O)[O-])o1)c1cc(-c2ccncc2)nc2ccccc12	41	-1	-41	14	106	3
Cc1nc(Nc2ccc3c(c2)OCO3)c2oc3ccccc3c2n1	1	2	-1	65*	96	1
Cc1ccc(NC2CCCN(C(=O)c3cccnc3)C2)cc1C (centres undefined)	-12	0	12	48*	101	0
Cc1cc(C)c2c(c1)-c1c(ssc1=S)C(C)(C)N2C(=O)CN1C(=O)c2ccccc2C1=O	42	1	-42	1	86	0
C(=N\Nc1nc2ccccc2[nH]1)/c1ccc2c(c1)OCO2	5	2	-5	nt	96	5
O=[N+]([O-])c1ccc(NN=Cc2ccc(O)cc2O)nc1	46	-8	-46	nt	106	nt
C=CCNc1nc(NCCO)nc(N2CCCC2)n1	-16	2	16	65*	99	-1
Cc1cccc(NC(=S)NC(=O)Cc2ccccc2)c1C	-41	2	41	nt	95	-26
CNC[C@H](CC1CCCCC1)NC[C@H](CO)NCC1(c2ccccc2)CC1	-35	0	35	1	91	0
CN(C)c1cc(N/N=C\c2ccccc2)nc(N(C)C)n1	43	-1	-43	54*	95	0
CC(C)Cn1c(=O)c2ccccc2c2ccccc2c1=O	13	0	-13	-3	98	0
Oc1c(C(Nc2nccs2)c2ccc(C(F)(F)F)cc2)ccc2cccnc12 (centres undefined)	nt	-7	nt	nt	98	58*
O=S(=O)(c1ccc(NC(=S)Nc2ccc3c(c2)OCO3)cc1)N1CCOCC1	-23	1	23	74*	106	3
O=S(=O)(Nc1c(O)ccc2ccccc12)c1ccc(F)cc1	4	0	-4	55*	130	2
Cn1cnc2cc(NCc3cccs3)ccc21	-4	1	4	50*	91	2
CN(C)CCNc1ccc(CO)c2sc3ccc(O)cc3c(=O)c12	-7	-4	7	nt	118	nt
CCCCC(=O)NC(c1ccc(N(C)C)cc1)c1ccc2cccnc2c1O (centres undefined)	-5	-6	5	2	98	89*
Fc1cccc(-c2n[nH]c(=S)n2-c2ccccc2)c1	-18	2	18	1	100	1
COc1ccccc1/C=C/C(=O)Nc1cccc(S(=O)(=O)N2CCOCC2)c1	85*	1	-85	14	87	nt
O=C(O)CSc1cc(NS(=O)(=O)c2ccc(Br)cc2)c2ccccc2c1O	0	0	0	49*	101	1

Assay outcomes from PubChem.
